Holding throughout (assay type): functional
Assay [1] deals with Staphylococcus epidermidis. Nature of the assay: Antibacterial activity against Staphylococcus epidermidis ATCC 14990 after 16 to 18 hrs by microbroth dilution method. Summed up:
(§1)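 Broth microdilution in Mueller–Hinton broth following CLSI recommendations. Strains came from ATCC or CCUG collections or the authors' clinical isolates. Compounds were dissolved in DMSO as a 100 mg/ml stock and then diluted in culture medium. Inoculum was 5 × 10⁴ CFU/well. MIC was read after 16–18 h incubation at 35–37 °C.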
On the technique in general: In broth dilution the organism is exposed to a series of concentrations in liquid medium.

The subject of the next assay is Escherichia coli. Briefly: Antibacterial activity against Escherichia coli CCUGT after 16 to 18 hrs by microbroth dilution method. A digest of the protocol:
as §1

For a further assay, the system named is Bacillus subtilis. Nature of the assay: Antibacterial activity against Bacillus subtilis ATCC 6633 after 16 to 18 hrs by microbroth dilution method. A digest of the protocol:
as §1

The subject of another assay is Acinetobacter baumannii. Nature of the assay: Antibacterial activity against Acinetobacter baumannii ATCC 17978 after 16 to 18 hrs by microbroth dilution method. A digest of the protocol:
as §1

The test system of a further assay is Enterococcus faecalis. Nature of the assay: Antibacterial activity against Enterococcus faecalis ATCC 19433 after 16 to 18 hrs by microbroth dilution method. Summed up: as §1
The test system of another assay is Klebsiella pneumoniae. Nature of the assay: Antibacterial activity against Klebsiella pneumoniae ATCC 13833 after 16 to 18 hrs by microbroth dilution method. A digest of the protocol: as §1
The next assay has as its system Aeromonas hydrophila. Nature of the assay: Antibacterial activity against Aeromonas hydrophila ATCC 7966 after 16 to 18 hrs by microbroth dilution method. A digest of the protocol: as §1
Another assay has as its system Streptococcus pyogenes. Briefly: Antibacterial activity against Streptococcus pyogenes ATCC 12344 after 16 to 18 hrs by microbroth dilution method. A digest of the protocol: as §1
Another assay deals with Pseudomonas aeruginosa. Nature of the assay: Antibacterial activity against Pseudomonas aeruginosa ATCC 27853 after 16 to 18 hrs by microbroth dilution method. Summed up:
as §1

The subject of assay [2] is Elizabethkingia meningoseptica. Briefly: Antibacterial activity against Elizabethkingia meningoseptica CCUG 4310 after 16 to 18 hrs by microbroth dilution method. A digest of the protocol: as §1

Bounds are passed on as bounds.

As to `C=C(C)CNC(=N)NCCCCCCCCNCCCCCCCCNC(=N)N.O=C(O)C(F)(F)F.O=C(O)C(F)(F)F.O=C(O)C(F)(F)F`, the MIC (as a rule, the least concentration at which growth counts as inhibited) is 64 µg/mL in assay [1]; 128 µg/mL in the assay with Escherichia coli; 64 µg/mL in the assay on Bacillus subtilis; greater than 256 µg/mL against Acinetobacter baumannii; 256 µg/mL against Enterococcus faecalis; 256 µg/mL in the assay with Klebsiella pneumoniae. Besides, the minimum inhibitory concentration (MIC) with Aeromonas hydrophila is greater than 256 µg/mL; against Streptococcus pyogenes, 16 µg/mL; in the assay with Pseudomonas aeruginosa, greater than 256 µg/mL; in assay [2] it was greater than 256 µg/mL.
Consider `N=C(N)NCCCCCCCCNCCCCCCCCNC(=N)NCc1ccccc1.O=C(O)C(F)(F)F.O=C(O)C(F)(F)F.O=C(O)C(F)(F)F`, for which the minimum inhibitory concentration (MIC) in assay [1] was 4 µg/mL; against Escherichia coli, 8 µg/mL; in the assay with Bacillus subtilis, 4 µg/mL; in the assay on Acinetobacter baumannii it was 64 µg/mL; against Enterococcus faecalis, 16 µg/mL; against Klebsiella pneumoniae, 16 µg/mL. The MIC is 64 µg/mL against Aeromonas hydrophila, 1 µg/mL against Streptococcus pyogenes and 64 µg/mL in the assay with Pseudomonas aeruginosa.
Regarding `C#CCNC(=N)NCCCCCCCCNCCCCCCCCNC(=N)N.O=C(O)C(F)(F)F.O=C(O)C(F)(F)F.O=C(O)C(F)(F)F`, the MIC in assay [1] is 4 µg/mL; against Escherichia coli, 16 µg/mL; in the assay on Bacillus subtilis, 4 µg/mL; with Acinetobacter baumannii, 128 µg/mL; against Enterococcus faecalis, 16 µg/mL; against Klebsiella pneumoniae it was 32 µg/mL. Besides, the minimal inhibitory concentration (MIC) with Aeromonas hydrophila is 256 µg/mL; in the assay on Streptococcus pyogenes, 2 µg/mL; with Pseudomonas aeruginosa, 256 µg/mL; in assay [2], greater than 256 µg/mL.
For the molecule `N=C(NCCCCCCCCNCCCCCCCCNC(=N)NCC1CC1)NCC1CC1.O=C(O)C(F)(F)F.O=C(O)C(F)(F)F.O=C(O)C(F)(F)F`, the MIC (in assay [1]; against Escherichia coli; with Bacillus subtilis; in the assay with Acinetobacter baumannii; in the assay with Enterococcus faecalis; against Klebsiella pneumoniae) was greater than 256 µg/mL throughout. The MIC (in the assay with Aeromonas hydrophila; in the assay on Streptococcus pyogenes; with Pseudomonas aeruginosa; in assay [2]) was greater than 256 µg/mL throughout.
Consider `N=C(N)NCCCCCCNCCCCCCNC(=N)NCC1CC1.O=C(O)C(F)(F)F.O=C(O)C(F)(F)F.O=C(O)C(F)(F)F`, for which the minimum inhibitory concentration (MIC) in [1] was 256 µg/mL; in the assay on Escherichia coli, greater than 256 µg/mL; in the assay with Bacillus subtilis, greater than 256 µg/mL; in the assay on Acinetobacter baumannii, greater than 256 µg/mL; against Enterococcus faecalis it was 16 µg/mL; against Klebsiella pneumoniae it was 256 µg/mL. For the same molecule, the MIC against Aeromonas hydrophila is greater than 256 µg/mL; against Streptococcus pyogenes, 32 µg/mL; with Pseudomonas aeruginosa, greater than 256 µg/mL; in [2], greater than 256 µg/mL.
Regarding `N=C(NCCCCCCCCN1CCCCCCCCNC(=N)NC1=O)NCC1CC1.O=C(O)C(F)(F)F.O=C(O)C(F)(F)F`, the minimal inhibitory concentration (MIC) came to 8 µg/mL in assay [1]; 4 µg/mL against Bacillus subtilis; 64 µg/mL against Acinetobacter baumannii; 32 µg/mL against Enterococcus faecalis; 128 µg/mL against Klebsiella pneumoniae; 32 µg/mL against Streptococcus pyogenes. The same molecule gave an MIC against Pseudomonas aeruginosa greater than 256 µg/mL.
`C/C=C/CNC(=N)NCCCCCCCCN1CCCCCCCCNC(=N)NC1=O.O=C(O)C(F)(F)F.O=C(O)C(F)(F)F`: the minimum inhibitory concentration (MIC) in assay [1] came out at 4 µg/mL; with Escherichia coli it was 64 µg/mL; with Bacillus subtilis, 4 µg/mL; against Acinetobacter baumannii, 32 µg/mL; with Enterococcus faecalis it was 8 µg/mL; with Klebsiella pneumoniae, 32 µg/mL. Besides, the minimum inhibitory concentration (MIC) against Aeromonas hydrophila came to 64 µg/mL; against Streptococcus pyogenes, 2 µg/mL; in the assay on Pseudomonas aeruginosa, 256 µg/mL; in assay [2], 128 µg/mL.
As for `N=C(NCCCCCCCCN1CCCCCCCCNC(=N)NC1=O)NCC1CCC1.O=C(O)C(F)(F)F.O=C(O)C(F)(F)F`, the MIC in [1] was 4 µg/mL; against Escherichia coli, 64 µg/mL; against Bacillus subtilis, 4 µg/mL; in the assay with Acinetobacter baumannii it was 32 µg/mL; with Enterococcus faecalis it was 8 µg/mL; against Klebsiella pneumoniae, 32 µg/mL. Also, the minimal inhibitory concentration (MIC) against Aeromonas hydrophila is 64 µg/mL; in the assay on Streptococcus pyogenes, 2 µg/mL; with Pseudomonas aeruginosa, greater than 256 µg/mL; in assay [2] it was 256 µg/mL.
With `C=CCNC(=N)NCCCCCCCCN1CCCCCCCCNC(=N)NC1=O.O=C(O)C(F)(F)F.O=C(O)C(F)(F)F`, the minimal inhibitory concentration (MIC) in [1] was found to be 16 µg/mL; against Bacillus subtilis, 1 µg/mL; against Acinetobacter baumannii, 64 µg/mL; with Enterococcus faecalis, 128 µg/mL; in the assay on Klebsiella pneumoniae it was 128 µg/mL; against Streptococcus pyogenes it was 4 µg/mL. The molecule further displayed a minimal inhibitory concentration (MIC) in the assay with Pseudomonas aeruginosa greater than 256 µg/mL.
For `C/C=C/CNC(=N)NCCCCCCN1CCCCCCCCNC(=N)NC1=O.O=C(O)C(F)(F)F.O=C(O)C(F)(F)F`, the MIC was 16 µg/mL in assay [1]; 256 µg/mL in the assay on Escherichia coli; 16 µg/mL with Bacillus subtilis; 256 µg/mL against Acinetobacter baumannii; 32 µg/mL with Enterococcus faecalis; greater than 256 µg/mL against Klebsiella pneumoniae. For the same molecule, the MIC was greater than 256 µg/mL against Aeromonas hydrophila, 32 µg/mL against Streptococcus pyogenes, greater than 256 µg/mL in the assay on Pseudomonas aeruginosa and 256 µg/mL in [2].
On to `C=C(C)CNC(=N)NCCCCCCN1CCCCCCCCNC(=N)NC1=O.O=C(O)C(F)(F)F.O=C(O)C(F)(F)F`, for which the minimum inhibitory concentration (MIC) is 16 µg/mL in [1]; 256 µg/mL in the assay with Escherichia coli; 16 µg/mL in the assay on Bacillus subtilis; 256 µg/mL with Acinetobacter baumannii; 64 µg/mL in the assay on Enterococcus faecalis; greater than 256 µg/mL against Klebsiella pneumoniae. Besides, the minimum inhibitory concentration (MIC) against Aeromonas hydrophila is greater than 256 µg/mL; in the assay with Streptococcus pyogenes, 8 µg/mL; against Pseudomonas aeruginosa, greater than 256 µg/mL; in assay [2] it was greater than 256 µg/mL.
Regarding `CCNC(=N)NCCCCCCN1CCCCCCCCNC(=N)NC1=O.O=C(O)C(F)(F)F.O=C(O)C(F)(F)F`, the MIC in assay [1] was 32 µg/mL; in the assay on Escherichia coli, greater than 256 µg/mL; against Bacillus subtilis, 64 µg/mL; in the assay on Acinetobacter baumannii, greater than 256 µg/mL; with Enterococcus faecalis, 128 µg/mL; against Klebsiella pneumoniae, greater than 256 µg/mL. Moreover, the MIC against Aeromonas hydrophila was greater than 256 µg/mL; against Streptococcus pyogenes, 16 µg/mL; with Pseudomonas aeruginosa, greater than 256 µg/mL; in assay [2], greater than 256 µg/mL.
Take `C#CCNC(=N)NCCCCCCN1CCCCCCCCNC(=N)NC1=O.O=C(O)C(F)(F)F.O=C(O)C(F)(F)F`: the MIC was 32 µg/mL in [1]; greater than 256 µg/mL against Escherichia coli; 64 µg/mL in the assay with Bacillus subtilis; greater than 256 µg/mL with Acinetobacter baumannii; 128 µg/mL in the assay with Enterococcus faecalis; greater than 256 µg/mL in the assay with Klebsiella pneumoniae. Moreover, the MIC was greater than 256 µg/mL in the assay with Aeromonas hydrophila, 16 µg/mL with Streptococcus pyogenes, greater than 256 µg/mL in the assay with Pseudomonas aeruginosa and greater than 256 µg/mL in assay [2].
For the molecule `CC(C)=CCNC(=N)NCCCCCCN1CCCCCCCCNC(=N)NC1=O.O=C(O)C(F)(F)F.O=C(O)C(F)(F)F`, the MIC in [1] was 16 µg/mL; in the assay on Escherichia coli, 256 µg/mL; against Bacillus subtilis, 64 µg/mL; in the assay with Acinetobacter baumannii it was 256 µg/mL; in the assay on Enterococcus faecalis it was 16 µg/mL; against Klebsiella pneumoniae it was greater than 256 µg/mL. Also, the MIC in the assay on Aeromonas hydrophila is greater than 256 µg/mL; against Streptococcus pyogenes, 8 µg/mL; in the assay on Pseudomonas aeruginosa it was greater than 256 µg/mL; in assay [2] it was greater than 256 µg/mL.
With `CN(CCCCCCCCNCCCCCCCCNC(=N)N)C(=N)NCC1CC1.O=C(O)C(F)(F)F.O=C(O)C(F)(F)F.O=C(O)C(F)(F)F`, the minimal inhibitory concentration (MIC) is 8 µg/mL in assay [1]; greater than 256 µg/mL against Escherichia coli; 256 µg/mL against Bacillus subtilis; 256 µg/mL in the assay with Acinetobacter baumannii; 4 µg/mL against Enterococcus faecalis; 8 µg/mL with Klebsiella pneumoniae. Moreover, the minimal inhibitory concentration (MIC) in the assay on Aeromonas hydrophila was greater than 256 µg/mL; with Streptococcus pyogenes, 8 µg/mL; with Pseudomonas aeruginosa, 8 µg/mL; in assay [2], 32 µg/mL.
